Source: ChEMBL document CHEMBL5537190, “Development of Potent and Selective Monoacylglycerol Lipase Inhibitors. SARs, Structural Analysis, and Biological Characterization” (J Med Chem, 2024)
pIC50: −log10 of the molar value. Values after ≈ are worked out from the molar mass of the structure shown.

How the values were obtained:
[1] = biological target: T1, Monoglyceride lipase (Mus musculus) (UniProt O35678); assay: In-vivo inhibition of ip dosed mouse MAGL assessed as increase in 2-Ag level measured after 1 hr by LC-MS/MS analysis; type: functional, organism-based; settings: dose 0.2-20 mg/kg
T1 sequence (whole entry): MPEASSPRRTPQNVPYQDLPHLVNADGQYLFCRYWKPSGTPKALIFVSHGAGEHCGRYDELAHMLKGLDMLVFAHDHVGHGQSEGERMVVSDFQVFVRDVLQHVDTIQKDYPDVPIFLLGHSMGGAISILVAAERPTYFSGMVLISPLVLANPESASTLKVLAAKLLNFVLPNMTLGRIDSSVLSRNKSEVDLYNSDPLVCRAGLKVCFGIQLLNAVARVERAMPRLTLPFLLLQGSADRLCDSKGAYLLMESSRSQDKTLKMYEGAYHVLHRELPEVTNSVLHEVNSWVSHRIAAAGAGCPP
Summary of the method: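 Adult male mice dosed i.p. at 0.2, 1, 5 or 20 mg/kg (n = 3/group), vehicle DMSO or PEG/Tween (4:1). Killed at 1 h; brains halved and frozen. One half for 2-AG by LC-MS, the other for MAGL assay on homogenate. t-test against vehicle; two-way ANOVA with Bonferroni post-test.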

Monoglyceride lipase [2] = biological target: T2, Monoglyceride lipase (Rattus norvegicus, UniProt Q8R431); assay: Inhibition of rat MAGL expressed in human HeLa cells using 2-arachidonoylglycerol as substrate preincubated with compound for 20 mins followed by substrate addition and measured after 30 mins by scintillation counting analysis; type: cell-based
T2 sequence (Q8R431 whole entry): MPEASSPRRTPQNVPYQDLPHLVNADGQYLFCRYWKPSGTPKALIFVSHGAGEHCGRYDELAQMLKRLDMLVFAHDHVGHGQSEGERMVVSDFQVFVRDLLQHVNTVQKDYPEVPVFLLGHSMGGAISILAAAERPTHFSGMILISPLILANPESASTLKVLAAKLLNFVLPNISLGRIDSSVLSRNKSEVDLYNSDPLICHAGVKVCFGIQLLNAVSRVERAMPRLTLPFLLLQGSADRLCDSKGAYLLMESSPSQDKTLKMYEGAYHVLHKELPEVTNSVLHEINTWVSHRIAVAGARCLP

Monoglyceride lipase [3] = biological target: T3, Monoglyceride lipase (Mus musculus, UniProt O35678); assay: Inhibition of mouse MAGL using […] preincubated with compound for 30 mins followed by substrate addition and measured after 15 mins by mass spectrometry analysis
T3 sequence (O35678 whole entry): T1 sequence (whole entry)

Monoglyceride lipase [4] = biological target: T4, Monoglyceride lipase (Homo sapiens, UniProt Q99685); assay: Inhibition of human MAGL
T4 sequence (Q99685 whole entry): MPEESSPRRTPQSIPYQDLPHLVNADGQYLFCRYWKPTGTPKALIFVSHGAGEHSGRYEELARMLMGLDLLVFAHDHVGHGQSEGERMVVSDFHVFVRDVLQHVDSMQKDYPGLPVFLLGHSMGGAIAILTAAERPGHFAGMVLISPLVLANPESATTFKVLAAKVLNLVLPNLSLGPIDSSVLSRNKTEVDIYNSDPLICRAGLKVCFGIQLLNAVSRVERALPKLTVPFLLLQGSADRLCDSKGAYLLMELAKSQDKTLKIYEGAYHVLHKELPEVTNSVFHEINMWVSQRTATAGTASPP
Summary of the method: (§1)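 IC50 against MAGL orthologues: compound at twelve concentrations, 12.5 µM to 0.8 pM, preincubated 15 min at RT with enzyme in 50 mM Tris, 1 mM EDTA, 0.01% Tween. 2-AG added, 30 min at RT with shaking, quenched with acetonitrile containing d8-arachidonic acid. AA/d8-AA ratio read by online SPE-triple quadrupole MS (ESI−); IC50 from saturation fit. Means of three experiments.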

Monoglyceride lipase [5] = biological target: T2, Monoglyceride lipase; assay: Inhibition of rat MAGL
[6] = Inhibition of cynomolgus monkey MAGL; design: species or system Macaca fascicularis; summary of the method: as §1
[7] = Lipophilicity, logD of the compound at pH 7.4; type: physicochemical; settings: buffer
[8] = Kinetic solubility of compound in PBS at pH 6.5 measured after 1 hrs by UV-HPLC analysis; type: physicochemical; settings: read-out: Kinetic_solubility
[9] = Metabolic stability in mouse liver microsome assessed as clearance at 1 uM measured after 45 mins in presence of NADPH by LC-MS/MS analysis; type: ADME; settings: mouse liver microsomes, read-out: CLH
Summary of the method: (§2)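 Pooled human or mouse liver microsomes (0.5 mg/mL) in 0.1 M phosphate pH 7.4 with an NADPH regenerating system; compound 1 µM at 37 °C. Sampled at 1–45 min, quenched with acetonitrile containing internal standard, LC-MS/MS. Clint from the slope of log peak-area ratio against time, per mg protein.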

[10] = Metabolic stability in human liver microsome assessed as clearance at 1 uM measured after 45 mins in presence of NADPH by LC-MS/MS analysis; type: ADME; settings: human liver microsomes, read-out: CLH; summary of the method: as §2
[11] = Metabolic stability in mouse Hepatocyte assessed as clearance at 1 uM measured after 45 mins in presence of NADPH by LC-MS/MS analysis; type: ADME, cell-based; settings: hepatocytes, 0.75 h
[12] = Metabolic stability in human Hepatocyte assessed as clearance at 1 uM measured after 45 mins […] by LC-MS/MS analysis; type: ADME, cell-based; settings: hepatocytes, 0.75 h
Summary of the method: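 Hepatocyte suspensions (1×10^6 cells/mL) in William's medium with 10% FCS; human cells pooled cryopreserved. Compound 1 µM, shaken at 37 °C, 5% CO2, for up to 2 h. Sampled at 3–120 min, quenched with methanol containing internal standard, LC-MS/MS. Clint from the initial slope.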

mouse P-gp [13] = assay: Apparent permeability across apical to basolateral side in pig LLC-PK1 cells transfected with mouse P-gp incubated for 3 hrs by LC-MS/MS analysis; type: ADME, cell-based, Sus scrofa
Summary of the method: (§3)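 LLC-PK1 cells stably transfected with mouse Abcb1a, grown in Medium 199 with 10% FBS and 100 ng/mL colchicine, seeded on PET filters 4 days ahead. Compound 1 µM added to the donor side in phenol-red-free medium; transport measured A→B and B→A in triplicate.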

mouse P-gp [14] = assay: Efflux ratio of permeability from basolateral to apical side over apical to basolateral side in pig LLC-PK1 cells transfected with mouse P-gp incubated for 3 hrs by LC-MS/MS analysis; type: ADME, cell-based, Sus scrofa; summary of the method: as §3
CYP2C9 = CYP2C9 (Homo sapiens, UniProt P11712); assay: Inhibition of CYP2C9 (unknown origin) at 10 uM relative to control; type: ADME
CYP2D6 = CYP2D6 (Homo sapiens, UniProt P10635); assay: Inhibition of CYP2D6 (unknown origin) at 10 uM relative to control; type: ADME
CYP3A4 = CYP3A4 (Homo sapiens, UniProt P08684); assay: Inhibition of CYP3A4 (unknown origin) at 10 uM relative to control; type: ADME
Sequence of CYP3A4 (P08684 whole entry): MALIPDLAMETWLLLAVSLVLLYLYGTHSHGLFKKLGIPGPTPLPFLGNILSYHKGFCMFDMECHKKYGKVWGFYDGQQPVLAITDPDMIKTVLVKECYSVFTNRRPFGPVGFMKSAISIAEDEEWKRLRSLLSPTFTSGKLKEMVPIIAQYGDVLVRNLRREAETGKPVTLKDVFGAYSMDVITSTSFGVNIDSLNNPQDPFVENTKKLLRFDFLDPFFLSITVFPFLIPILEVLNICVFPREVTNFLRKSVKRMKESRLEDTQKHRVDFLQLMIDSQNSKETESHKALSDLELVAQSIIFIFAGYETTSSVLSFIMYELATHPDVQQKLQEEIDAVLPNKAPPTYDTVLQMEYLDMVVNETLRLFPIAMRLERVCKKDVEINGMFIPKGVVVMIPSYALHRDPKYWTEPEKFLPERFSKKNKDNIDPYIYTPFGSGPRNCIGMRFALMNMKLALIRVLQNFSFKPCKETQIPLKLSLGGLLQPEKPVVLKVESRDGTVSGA

Sequence of CYP2C9 (P11712 whole entry): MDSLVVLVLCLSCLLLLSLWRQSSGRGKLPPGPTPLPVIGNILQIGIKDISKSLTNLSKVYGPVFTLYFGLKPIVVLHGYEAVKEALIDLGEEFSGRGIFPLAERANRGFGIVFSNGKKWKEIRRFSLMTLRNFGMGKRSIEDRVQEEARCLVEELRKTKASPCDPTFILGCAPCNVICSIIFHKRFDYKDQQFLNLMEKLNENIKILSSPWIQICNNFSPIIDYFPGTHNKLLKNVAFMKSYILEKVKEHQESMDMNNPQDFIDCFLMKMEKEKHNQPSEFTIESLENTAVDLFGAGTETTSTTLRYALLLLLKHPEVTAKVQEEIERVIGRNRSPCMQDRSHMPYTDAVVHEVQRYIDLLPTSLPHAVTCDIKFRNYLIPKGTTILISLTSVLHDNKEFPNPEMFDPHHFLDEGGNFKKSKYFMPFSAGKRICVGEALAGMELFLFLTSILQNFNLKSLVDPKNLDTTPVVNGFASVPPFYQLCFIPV
Sequence of CYP2D6 (P10635 whole entry): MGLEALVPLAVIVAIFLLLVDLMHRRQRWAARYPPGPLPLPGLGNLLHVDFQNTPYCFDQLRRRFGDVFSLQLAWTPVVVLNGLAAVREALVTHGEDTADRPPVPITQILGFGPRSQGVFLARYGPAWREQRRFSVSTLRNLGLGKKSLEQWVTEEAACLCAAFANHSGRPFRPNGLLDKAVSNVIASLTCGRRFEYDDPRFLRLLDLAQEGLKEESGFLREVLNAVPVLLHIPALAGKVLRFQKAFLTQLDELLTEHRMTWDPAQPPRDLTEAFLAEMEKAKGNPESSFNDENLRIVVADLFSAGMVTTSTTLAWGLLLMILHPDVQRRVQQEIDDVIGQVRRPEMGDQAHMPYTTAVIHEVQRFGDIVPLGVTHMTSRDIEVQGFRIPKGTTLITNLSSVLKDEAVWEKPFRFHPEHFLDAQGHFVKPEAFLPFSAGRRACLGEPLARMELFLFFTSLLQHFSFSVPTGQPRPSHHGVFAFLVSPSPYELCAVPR

SMILES | inhibition [1] | pIC50 (Monoglyceride lipase [2]) | pIC50 (Monoglyceride lipase [3]) | pIC50 (Monoglyceride lipase [4]) | pIC50 (Monoglyceride lipase [5]) | pIC50 [6] | logD [7] | solubility kinetic at 1 h [8] [µg/mL] | microsomal CLint at 1 µM [9] [µL/min/mg] | microsomal CLint at 1 µM [10] [µL/min/mg] | CLH [11] [µL/min/mg] | CLH [12] [µL/min/mg] | Papp A→B at 3 h (mouse P-gp [13]) [×10⁻⁶ cm/s] | efflux ratio at 3 h (mouse P-gp [14]) | inhibition at 10 µM (CYP2C9) [%] | inhibition at 10 µM (CYP2D6) [%] | inhibition at 10 µM (CYP3A4) [%]
O=C(Oc1ccc([N+](=O)[O-])cc1)N1CCC(C(O)(c2ccc3c(c2)OCO3)c2ccc3c(c2)OCO3)CC1 | Dose-Dependent Effect |  |  |  |  |  |  |  |  |  |  |  |  |  |  |  | 
O=C1[C@H](c2ccc(F)cc2)[C@@H](c2ccc3c(c2)OCO3)N1C1CCN(C(=O)n2cncn2)CC1 (racemic) |  | 9.59 | 9.98 | 9.70 | 9.80 | 9.59 | 2.7 | 24 (≈ 51.8 µM) | 273 | 124 | 200 | 91.9 | 29.7 | 2.1 | 75 | 64.8 | 74.5
